Assay results reported in ChEMBL document CHEMBL4513216, “Probing the Open Global Health Chemical Diversity Library for Multistage-Active Starting Points for Next-Generation Antimalarials” (ACS Infect Dis, 2020).

Experiment: Toxicity liver stage against HepG2, at 10uM
Assay type: cell-based
Design: test concentration 10 uM, cell line HepG2-A16-CD81EGFP
Details: human, HepG2-A16-CD81EGFP cells; read-out: INHIBITION
Method in brief: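 Uninfected HepG2-A16-CD81EGFP cells, 3 × 10^3 per well, 1536-well, plated on prespotted compound at 10 μM final, parasite-free screening media added to match infected plates; puromycin 10 μM positive, DMSO 0.5% negative; run in parallel with 48 h PbLuc assay at 37 °C, 5% CO2; viability by CellTiter-Glo luminescence, normalized to controls.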

First: COc1ccc2[nH]cc(C(=O)CNc3nc(C)cs3)c2c1
Second: COc1ccccc1CC(=O)NC(C)c1nc2cccnc2n1C(C)C (stereo not given)
The cytotoxicity at 10 µM of the first is higher: 6.04% for the first, -43.8% for the second.

First: Cn1cc(S(=O)(=O)N(CC(F)(F)F)C2CC2)cc1C(N)=O
Second: CCCC(=O)N1CCC([C@@H]2C[C@H](C(F)(F)F)n3nc(C)cc3N2)CC1
The cytotoxicity at 10 µM of the first is higher: -5.02% for the first, -16.1% for the second.

First: CC1(C)[C@H](Cc2cc(CN3CCCCC3)on2)C[C@@H]1NC(=O)C1CC1
Second: COCC(=O)N1CCCC(C(=O)NCc2cc(CC(C)C)on2)C1 (stereo not given)
The cytotoxicity at 10 µM of the first is lower: -8.17% for the first, 10.6% for the second.

Going from O=C(c1ccc(N2CCCCCC2)nn1)N1CCc2ccccc21 to O=C(c1ccc(N2CCCC2)nc1)N1CCCC(n2cncn2)C1 (stereo not given), the cytotoxicity at 10 µM rises from -8.04% to -5.22%.

First: CC(=O)N1N=C(c2ccccc2)OC1C(=O)NCCc1ccc(O)cc1 (stereo not given)
Second: CC(C)C(c1cccnc1)N(C)C(=O)Cc1ccc(O)cc1 (stereo not given)
The cytotoxicity at 10 µM of the first is lower: -4% for the first, -1.03% for the second.

Compared with CSCC[C@@H](CO)NC(=O)c1sc(-c2ccc(Cl)cc2)nc1C, CC(C#N)CNC(=O)Nc1ccc(-c2cc[nH]n2)cc1 (stereo not given) is lower in cytotoxicity at 10 µM: 6.45% for the first, -3.27% for the second.

First: CC(C)CCNc1nc(C(=O)NC2CC2)cs1
Second: Cc1cn(CC(=O)NC2CCN(C(C)C)CC2)c2ccccc12
The cytotoxicity at 10 µM of the first is higher: 0.461% for the first, 0.0531% for the second.

First: Cn1cccc1C(O)CNS(=O)(=O)c1ccccc1Br (stereo not given)
Second: Cc1sc(C(=O)O)cc1S(=O)(=O)Nc1c(F)cccc1-n1cccn1
The cytotoxicity at 10 µM of the first is lower: -11.1% for the first, -1.37% for the second.

Compared with CC(=O)N1CC2(CCN(S(=O)(=O)N(C)C)CC2)C2(CCNC2=O)C1 (stereo not given), Cc1ccc(CN2CCC3(CCC(=O)N3CC(=O)N(C)C)CC2)s1 is higher in cytotoxicity at 10 µM: -6.9% for the first, -2.45% for the second.

Compared with CN(C)C(=O)CCC(=O)N1CCC2(CC1)COC2, O=C(CCN1CCCCO1)N1CCC(CO)(CCc2ccccc2)CC1 is higher in cytotoxicity at 10 µM: 2.05% for the first, 9.71% for the second.

Going from CN1CC2(CCN(Cc3cccnc3)CC2)c2cc(F)ccc21 to COC1CCN(C(=O)c2ccccc2NCc2cccnc2)CC1, the cytotoxicity at 10 µM falls from 14% to -7.22%.

Going from CO[C@H]1CN(C(=O)c2ccc[nH]2)[C@@H]2COC[C@H]12 to CO[C@H]1CCN(C(=O)Cc2ccsc2)[C@@H]2CN(CC3CC3)C[C@H]12, the cytotoxicity at 10 µM rises from -6.04% to 6.35%.

Going from CC(C)Nc1nc(N2CCCC2)nc2c1CN(S(C)(=O)=O)CC2 to Cc1nc(N2CCCC2)ncc1-c1cc(O)nc(NCC2CCCO2)n1 (stereo not given), the cytotoxicity at 10 µM falls from 2.69% to 0.723%.

Going from N#Cc1cccc(CN2CCn3cc(CNC(=O)C4CCC4)nc3C2)c1 to CC(=O)N1CCc2nc(C3CCN(C(=O)c4ccccc4)C3)ncc2C1 (stereo not given), the cytotoxicity at 10 µM falls from 14% to -4.76%.

Compared with CCN1C(=O)C2(CCOCC2)c2cc(NC(=O)c3cccn3C)ccc21, Cc1c(C(=O)N2CCOCC2)nnn1-c1ccc2ncccc2c1 is lower in cytotoxicity at 10 µM: -2.13% for the first, -4.87% for the second.

Compared with c1ccc2c(c1)COC1(CCCCC1)N2, O=S(=O)(NCC1COc2ccccc2C1)N1CCCC1 (stereo not given) is higher in cytotoxicity at 10 µM: -11.1% for the first, -7.74% for the second.

Going from O=C(NCCn1ccc(-c2ccccn2)n1)C1CC1 to Fc1ccccc1OCCN1CCCCC1Cn1cncn1 (stereo not given), the cytotoxicity at 10 µM falls from 7.49% to -18.9%.

Compared with CS(=O)(=O)N1CCC(Cc2cnc(Br)cn2)C1 (stereo not given), COCCN1CCCC(Cc2cnc(-c3c(C)nn(C)c3C)cn2)C1 (stereo not given) is lower in cytotoxicity at 10 µM: 14.5% for the first, -2.56% for the second.

Compared with CC(C)CC(=O)N1C[C@H]2CCCN(S(=O)(=O)c3ccc(Cl)s3)[C@H]2C1, CC(C)c1nc(C2CCCN(C(=O)CCCn3cccn3)C2)no1 (stereo not given) is higher in cytotoxicity at 10 µM: -1.63% for the first, -1.36% for the second.

Going from Cc1cnc(-c2nc(NC3CCCC3)ncc2-c2onc(C)c2C)cn1 to Cc1cc(N(C)C)nc(N2CCCC2c2ccccn2)n1 (stereo not given), the cytotoxicity at 10 µM rises from -32.5% to 3.16%.

Compared with Cc1[nH]c2ccc(C(=O)N3C[C@@H](O)[C@H](N4CCOCC4)C3)cc2c1C, O=C(c1ccc(Cl)c(Cl)c1)N1CCCCC1C1OCCO1 (stereo not given) is higher in cytotoxicity at 10 µM: -21.3% for the first, 9.25% for the second.

Going from COc1ccccc1C1=NOC(CC2(C(=O)NC(C)C)CCOCC2)C1 (stereo not given) to COc1ccccc1CN1CC[C@]2(C[C@H](OC)CO2)C1, the cytotoxicity at 10 µM rises from -20.4% to -11.1%.

Going from COc1cccc(OCC(=O)N2CCOc3ccncc32)c1 to COCCC(=O)Nc1ccnc(Oc2ccccc2)c1, the cytotoxicity at 10 µM rises from 7.68% to 7.85%.

First: COC(=O)C(C)(C)NC(=O)c1scnc1Cl
Second: CN(CC(=O)NC(C)(C)C)C(=O)C1CC(c2cccc(F)c2)=NO1 (stereo not given)
The cytotoxicity at 10 µM of the first is lower: -2.31% for the first, 19.5% for the second.

First: CCc1nnc(SC2CCN(c3ccccc3F)C2=O)n1C (stereo not given)
Second: CCn1nc(C(C)C)cc1C(=O)N1CC(OCc2ccccc2F)C1
The cytotoxicity at 10 µM of the first is higher: 1.77% for the first, -4.62% for the second.

Going from CC(CN1CCOC1=O)NC(=O)c1cccc(Cl)c1Cl (stereo not given) to CCC1(CC)CC(=O)N(CC(O)c2cccc(F)c2)C1=O (stereo not given), the cytotoxicity at 10 µM falls from -3.26% to -3.43%.

First: CN(Cc1ccc(F)c(F)c1)Cc1cc2c(cc1Br)OCCO2
Second: COc1ncccc1CNC(=O)c1cc(F)cc(Br)c1
The cytotoxicity at 10 µM of the first is lower: -140% for the first, -0.872% for the second.

Compared with Cn1cc(CCCN2CCCC(c3cc(C(F)(F)F)[nH]n3)C2)cn1 (stereo not given), Cc1nc2n(n1)CC(Nc1cc(C(F)(F)F)nc3ncnn13)CC2 (stereo not given) is higher in cytotoxicity at 10 µM: -2.59% for the first, -1.27% for the second.

First: CCCS(=O)(=O)CC(=O)Nc1ccsc1
Second: CCN1CCC12CCN(C(=O)c1ccsc1)C2 (stereo not given)
The cytotoxicity at 10 µM of the first is higher: -5.61% for the first, -148% for the second.

Going from Cc1ccc(CNC(=O)NCC(=O)N2CCCC2)c(N2CCCC2)c1 to Cc1ccc(C)c(OC2CCN(C(=O)NCC(=O)N3CCCC3)CC2)c1, the cytotoxicity at 10 µM falls from 5.84% to -5.75%.

First: Clc1ccc(OCCNC2(c3ccc(Br)cc3)CCOCC2)cc1
Second: CCC(Nc1ccc(CCN2CCOCC2)cc1)C(N)=O (stereo not given)
The cytotoxicity at 10 µM of the first is lower: 2.67% for the first, 4.42% for the second.

Compared with Cc1nnc(NCC(c2cccs2)N2CCCC2)c(C#N)c1C (stereo not given), CC(NC(=O)CCc1cccs1)c1nnc2n1CCCCC2 (stereo not given) is lower in cytotoxicity at 10 µM: -4.94% for the first, -7.59% for the second.

Going from COc1c(CNCc2ccc(Cn3cccn3)cc2)c(C)nn1C to COc1c(CNCc2cccc(C(=O)N(C)C)c2)c(C)nn1C, the cytotoxicity at 10 µM falls from 35.5% to -16.9%.

First: N#Cc1ccccc1N1CCN(CCC(=O)N2CCOCC2)CC1
Second: CCCn1nccc1C(=O)N1CCN(C2CCc3ccccc3C2)CC1 (stereo not given)
The cytotoxicity at 10 µM of the first is higher: 10% for the first, -130% for the second.

First: COC(=O)C1CN(CC(=O)Nc2cc(F)ccc2F)c2ccccc21 (stereo not given)
Second: CC(C)CNC(=O)CNC(=O)Nc1cccc(Cl)c1-n1cccn1
The cytotoxicity at 10 µM of the first is higher: 8.32% for the first, -2.45% for the second.

Compared with CCn1c(C)nnc1CN(C)C1CCN(Cc2ccccn2)C1 (stereo not given), Cc1nc(CN(C)C2CCN(Cc3cnc(C)s3)C2)no1 (stereo not given) is lower in cytotoxicity at 10 µM: 1.8% for the first, -4.8% for the second.

Going from O=c1[nH]nc(CNc2ncc(Cl)cn2)[nH]1 to Cn1ccnc1CNc1nccc(-c2ncnn2C)n1, the cytotoxicity at 10 µM falls from -5.98% to -6.47%.

Going from CS(=O)(=O)CCSCc1cccc2cccnc12 to COCc1ncn2c1CN(C(=O)c1cccc3cccnc13)CC2, the cytotoxicity at 10 µM falls from -6.64% to -19.7%.

Compared with Cc1noc(CNc2ccc(OC(F)F)cc2OC(F)F)n1, CCc1noc(CNc2ccc(F)cc2OCC2CC2)n1 is lower in cytotoxicity at 10 µM: 1.85% for the first, -7.21% for the second.

First: Cc1nc(CNC(=O)Nc2ccc3c(c2)CCCC(=O)N3)sc1C
Second: Cc1nnc(CCNC(=O)Nc2ccc(S(C)(=O)=O)cc2)[nH]1
The cytotoxicity at 10 µM of the first is lower: 5.06% for the first, 7.91% for the second.

First: CN1CCN(c2ccc(NC(=O)c3cccs3)c(C(F)(F)F)c2)CC1
Second: CN1CSC[C@H]1C(=O)N1CCC(CCc2ccccc2)CC1
The cytotoxicity at 10 µM of the first is higher: 3.94% for the first, 3.23% for the second.

Going from Cc1nc(CN2CCO[C@@H]3CN(C(=O)CC4CC4)CC[C@@H]3C2)cs1 to COc1cc(N2C[C@H](C(=O)NCC3CC3)[C@@H]3CCO[C@@H]3C2)ncn1, the cytotoxicity at 10 µM falls from 3.79% to 2.87%.

Compared with COC(=O)N1CCCCC1C(=O)N(C)Cc1cc(-c2cccnc2)no1 (stereo not given), Cc1ccc(C)c(OCCN(C)C(=O)C2CCCN2C(N)=O)c1C (stereo not given) is lower in cytotoxicity at 10 µM: 0.83% for the first, -1.01% for the second.

Compared with O=C1CCC2(CCNCC2)CN1CCCOc1cccnc1, CC(C)CN1CCn2c(COCc3cccnc3)nnc2C1 is higher in cytotoxicity at 10 µM: -13.2% for the first, 5.8% for the second.

Compared with O=C(CCn1cccn1)N1CC[C@@H](c2ccc3ccccc3c2)[C@H](O)C1, CN1CCN2CCN(Cc3ccccc3Cn3cccn3)CC2C1 (stereo not given) is lower in cytotoxicity at 10 µM: 2.03% for the first, -133% for the second.

Compared with Cc1ccc([C@H]2CN(C(=O)C3CCC3)C[C@@H]2N)o1, O=C(COC1CCCCC1)N1CCCC(n2ccnc2)C1 (stereo not given) is lower in cytotoxicity at 10 µM: 7.95% for the first, -19.7% for the second.

First: COc1cc2[nH]c(=O)c(CN3CCCC(CO)C3)cc2c(OC)c1OC (stereo not given)
Second: Cc1n[nH]c(C)c1CN1CC[C@@H]2[C@@H](CCC(=O)N2CCc2c[nH]cn2)C1
The cytotoxicity at 10 µM of the first is lower: -11.7% for the first, -3% for the second.

Compared with CCCC1COCCN1Cc1ccc(NC(C)=O)cc1 (stereo not given), Cc1cccc(-c2noc(CN3CCOCC3C)n2)c1 (stereo not given) is higher in cytotoxicity at 10 µM: -145% for the first, -11.9% for the second.

First: Cc1ccccc1-n1cc(-c2ccnc(N3CCCC(CN)C3)n2)cn1 (stereo not given)
Second: Cc1cnn(CC2CCCN2C(=O)c2ccc3nnc(C)n3c2)c1 (stereo not given)
The cytotoxicity at 10 µM of the first is higher: 1.34% for the first, -8.11% for the second.

Compared with COC[C@]1(O)CCN(Cc2cnc(N(C)C)nc2)CC1(C)C, CC(C)c1noc(CN2CCN(C(=O)c3ccncc3F)CC2)n1 is lower in cytotoxicity at 10 µM: -5.03% for the first, -10.9% for the second.

Going from CC(=O)N[C@@H]1CN(Cc2nnc(-c3ccccc3)o2)C[C@H]1C(C)C to Cc1cccc(CN2C[C@@H]3COC[C@]3(CNC(=O)c3ccno3)C2)n1, the cytotoxicity at 10 µM rises from -0.598% to 3.84%.

Going from CSc1cccc(CNC(=O)C2CC(=O)N(CCN(C)C)C2)c1 (stereo not given) to CCC(O)CN1CCN(C(=O)Cc2cc(C)ccc2OC)CC1 (stereo not given), the cytotoxicity at 10 µM falls from -4.15% to -30.9%.

Going from Cc1noc(C(C)N2CCN(CCN3CCCC3=O)CC2)n1 (stereo not given) to CC(C)(C)c1noc(CCCC(=O)NCC2CCS(=O)(=O)C2)n1 (stereo not given), the cytotoxicity at 10 µM falls from -13.4% to -15.4%.

Compared with CC(Cn1cccn1)NCc1csc(-c2ncccn2)n1 (stereo not given), O=S(=O)(CCCN1CCCCC1Cn1cncn1)c1ccccc1 (stereo not given) is higher in cytotoxicity at 10 µM: -14.7% for the first, -7.42% for the second.

Going from Fc1ccccc1CN1C[C@H](OCC2CCOCC2)[C@H]2OCCC[C@H]21 to O=C1[C@H]2CN(S(=O)(=O)c3ccccc3)C[C@H]2CN1Cc1cccnc1, the cytotoxicity at 10 µM rises from -2.4% to -0.0837%.
